Bioassay records: PubChem BioAssay, several laboratories
sPLA2-III inh – human group III sPLA2 inhibitors, primary screen, biochemical, QFRET, BODIPY PC-A2 liposome substrate; Group 3 secretory phospholipase A2 (Homo sapiens), Q9NZ20; QFRET BODIPY PC-A2 liposome hydrolysis, fluorescence; inhibition, % at 12.2 µM; 370,000 compounds, 0.56% hits;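 active = inhibition above mean plus 3 SD of compounds lying within the high and low control bounds, cut at about 19% in these data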;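 note: 0% = median of test compound wells and 100% = no enzyme DMSO wells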
Hep lipid drop – inhibitors of hepatocyte lipid droplet formation, primary screen, imaging, high-throughput imaging, BODIPY stain; 240,000 compounds, 0.4% hits; AID 1656, 2009; inhibition, % at 6.5 µM; AML12 mouse hepatocytes, oleate lipid droplets;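 active = lipid droplet intensity inhibited by at least 50%, with more than 500 cells counted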
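Assay system: AML12 mouse liver cells | Compound dosing: One dose, 6.5 µM compound | Read-out basis: Droplet intensity reduction, % inhibition | Measured by: Fluorescence imaging, 20x objective, two fields per well | Schedule: Overnight treatment with compound plus oleate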
CendR NRP1 mod – modulators of CendR peptide binding to NRP-1, primary screen, biochemical, fluorescence polarization, uHTS | inhibition, % at 25 µM | FAM-RPARPAR peptide binding to NRP-1 | AID 602438, 2012 | Neuropilin-1 (Homo sapiens), O14786 | 360,000 compounds, 0.85% hits;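 active = inhibition or corrected inhibition above about 18%, plus a signal ratio from 0.5 to 1.5, limit read from the data, passing the limit was not always enough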
HTR2A ag – mouse Htr2a agonists via beta-arrestin recruitment, primary screen, cell-based, luminescence; 5-hydroxytryptamine receptor 2A (Mus musculus), P35363; CHO-K1 mHTR2A beta-arrestin complementation; percent of 30 µM serotonin response; activation, % at 7.6 µM; 360,000 compounds, 0.66% hits;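 active = activation above a run cutoff, the mean activation of all tested compounds plus 3 SD, cut at about 14% in these data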;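 note: 0% = plate median of compound wells and 100% = 30 µM serotonin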
Arrestin-AP2 inh – inhibitors of beta-arrestin/AP2 binding, primary screen, biochemical, GPCR trafficking, flow cytometry; 340,000 compounds, 0.31% hits; inhibition, % at 10 µM; beta-arrestin 1 C-terminal peptide binding to AP2 beta2-adaptin appendage (human); FITC-arrestin peptide / GST-AP2 beads; AP2 beta2 appendage carries R879A mutation;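 active = inhibition above a set limit, near 3 SD of compounds lacking own fluorescence, cut at about 54% in these data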;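 note: plate controls were DMSO wells for no effect and 5 µM unlabelled arrestin peptide for full effect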
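System: GST-AP2 R879A glutathione beads. Medium: PBS with 0.05% Tween 20 and 0.1% BSA. Also added: FITC-arrestin peptide, 50 nM. Incubation: 12 min plus 1 h, RT. Measured by: high-throughput flow cytometry of beads, ex 488, em 535 nm. Evaluation: percent drop in bead-associated FITC signal.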
PfM18AAP inh – PfM18AAP inhibitors, malaria aminopeptidase, primary screen, biochemical, QFRET, recombinant enzyme. 290,000 compounds, 1.2% hits. M18 aspartyl aminopeptidase (Plasmodium falciparum 3D7). H-Glu-NHMec fluorogenic cleavage. inhibition, % at 7.35 µM;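 active = inhibition above the campaign mean inhibition over all tested compounds plus 3 SD, cut at about 28% in these data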;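 note: 0% = plate median of test compound wells and 100% = 2 mM ZnCl2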
MOR ag counter – OPRM1 agonists via beta-arrestin recruitment, confirmation, counter-screen for mouse HTR2A agonist project, cell-based, luminescence, single concentration. shares compounds with HTR2A ag. U2OS OPRM1 beta-arrestin PathHunter; DMSO 0%, DAMGO 9.3 µM 100%. activation, % at 9.3 µM. 2,300 compounds, 5.3% hits. AID 624380, 2012;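 active = mean activation above the mean of DMSO-only wells plus 3 SD, cut at about 0.5% in these data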
Target sequence (P35372 whole entry, looked up): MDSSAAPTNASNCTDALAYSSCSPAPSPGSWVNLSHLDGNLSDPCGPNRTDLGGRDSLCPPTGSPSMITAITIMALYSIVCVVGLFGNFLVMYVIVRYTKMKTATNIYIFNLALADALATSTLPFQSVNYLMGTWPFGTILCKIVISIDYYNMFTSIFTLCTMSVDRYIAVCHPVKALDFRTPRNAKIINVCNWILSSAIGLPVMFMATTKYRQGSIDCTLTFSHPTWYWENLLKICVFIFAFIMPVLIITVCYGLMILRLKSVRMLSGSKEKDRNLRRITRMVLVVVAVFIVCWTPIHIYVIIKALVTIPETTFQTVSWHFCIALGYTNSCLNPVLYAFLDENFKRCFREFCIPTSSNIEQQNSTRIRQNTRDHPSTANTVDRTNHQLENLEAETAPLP
m5-HT2A ag conf – mouse HTR2A agonists, beta-arrestin recruitment, confirmation, cell-based, luminescence, CHO-K1 PathHunter, triplicate. activation, % at 7.6 µM. DMSO 0%, 30 µM serotonin 100%. 2,300 compounds, 19% hits. shares compounds with HTR2A ag;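 active = mean activation across triplicates above the hit threshold derived in the original primary screen, cut at about 15% in these data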
hGIII sPLA2 conf – human group III sPLA2 inhibitors, confirmation, biochemical, QFRET, triplicate. inhibition, % at 12.2 µM. recombinant hGIII-sPLA2, BODIPY PC-A2 QFRET fluorescence. shares compounds with sPLA2-III inh. 2,000 compounds, 34% hits;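 active = mean inhibition across triplicates above the hit cutoff set in the earlier primary screen, cut at about 19% in these data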;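 note: 0% = enzyme with DMSO and 100% = DMSO wells lacking enzyme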
BODIPY interf – 535nm fluorescence optical interference, confirmation, artefact control for HGIII-sPLA2 inhibitor project, biochemical, QFRET. shares compounds with sPLA2-III inh. 2,000 compounds, 8.5% hits. BODIPY FL product fluorescence interference. inhibition, % at 12.2 µM. AID 743282, 2014;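 active = average inhibition above the solvent-only control mean plus 3 SD, cut at about 6% in these data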;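 note: 0% = DMSO with substrate plus product and 100% = DMSO with substrate alone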
535nm interf DR – 535nm fluorescence optical interference, dose response, artefact control for HGIII-sPLA2 inhibitor project, biochemical, QFRET; shares compounds with sPLA2-III inh; IC50, µM; BODIPY FL product fluorescence interference, cell-free; 240 tested, under 10 active;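 active = IC50 at or below 10 µM; inactive = IC50 above 10 µM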
* hit, by the source's call; . = no result shown. In the library only some 3.3% were active in any assay of this set; here they are far more common.

SMILES | sPLA2-III inh | Hep lipid drop | CendR NRP1 mod | HTR2A ag | Arrestin-AP2 inh | PfM18AAP inh | MOR ag counter | m5-HT2A ag conf | hGIII sPLA2 conf | BODIPY interf | others
CCOc1ccc(CCNC(=O)c2ccc3c(=O)[nH]c4c(C(=O)NC(C)C)sc(=S)n4c3c2)cc1 | -0.5 | -0.3 | -56.5 | 18.8* | -3.6 | -3.4 | -0.6 | 0.1 | . | .
Cc1[nH]nc2c1C(c1ccc(F)cc1)N(Cc1ccccc1)C2=O (configuration not stated) | -3.2 | . | . | . | . | . | . | . | . | .
CCCn1c(CN2CCN(C(=O)c3ccco3)CC2)nc2cc(S(=O)(=O)N(C)C)ccc21 | -7.4 | . | 7.4 | 3.1 | 0.7 | . | . | . | . | .
O=C(C1CC1)N1CCN(c2nc3ccccc3s2)CC1 | 2.7 | . | 4.1 | -0.4 | 0.1 | 4.6 | . | . | . | .
Cc1ccc(C(=O)NCC(=O)NCC(c2ccco2)N2CCCCC2)cc1C (configuration not stated) | 3.3 | . | -5.9 | -10.4 | 4.7 | . | . | . | . | .
CCOc1nc(-c2ccc(Cl)cc2)nc2ccccc12 | 25.1* | 5.2 | 0.8 | 26.8* | -13.1 | -8.5 | -0.5 | 0.9 | -2.4 | 1.3
CCOc1cccc(C2NC(=S)NC(C)=C2C(=O)Nc2ccccc2)c1 (configuration not stated) | 24.2* | 0.2 | -7.5 | -2.7 | -6.9 | -0.1 | . | . | 16.3 | -1.6
CCC(C(=O)OCCOCCN(CC)CC)c1ccccc1 (configuration not stated) | 20.3* | 1.0 | 21.9 | -0.6 | 10.6 | 2.0 | . | . | 5.6 | -7.5
CC(C)CCNc1nc(N)c([N+](=O)[O-])c(N2CCCCCC2)n1 | 5.7 | -15.6 | -12.6 | 13.3 | -11.9 | 8.9 | . | . | . | .
COc1ccccc1NS(=O)(=O)c1cccc(C(=O)N/N=C(/C)c2ccc(-n3ccnc3)cc2)c1 | -11.2 | . | -4.1 | -0.6 | 0.7 | . | . | . | . | .
COc1ccc(NC(=O)CSc2ccc(-c3ccccn3)nn2)cc1OC | 19.4* | -22.5 | -7.1 | 35.5* | 1.4 | 2.5 | -0.8 | 107.4* | -0.8 | -27.1
COc1ccc([C@@]23CCN=C2c2[nH]c4ccccc4c2CCN3)c(N)c1 | -0.3 | . | . | . | . | . | . | . | . | .
CC1(C(=O)Nc2cccc3cccnc23)CCN1Cc1ccccc1OC(F)F (configuration not stated) | -7.7 | . | -9.0 | -3.0 | . | . | . | . | . | .
COc1cc(-c2nnc(-c3cc(OC)c(OC)c(OC)c3)o2)cc(OC)c1OC | 3.5 | 3.3 | -5.9 | 17.4* | -4.8 | -2.3 | 0.3 | -1.8 | . | .
COc1ccc2c(c1)nc(-c1cccc(Br)c1)c(=O)n2C(c1ccccn1)c1nc2ccccc2[nH]1 (configuration not stated) | 0.8 | . | -7.8 | 0.3 | . | . | . | . | . | .
CCCCN(CCCC)S(=O)(=O)c1ccc(SCC(=O)OCC)c([N+](=O)[O-])c1 | -31.1 | 5.6 | 11.2 | -2.2 | -10.9 | 6.7 | . | . | . | .
CCN(CC)c1ccc(NC(=O)C2=CC=CN3CCS(=O)(=O)N=C23)cc1 | 20.9* | . | -9.2 | -1.3 | 4.7 | . | . | . | 7.8 | 0.7
CC(C)C(N)c1csc(Nc2ccc(C(=O)c3ccccc3)cc2)n1 (configuration not stated) | 22.3* | . | -0.2 | 2.7 | . | . | . | . | 6.4 | -17.5
CCOc1ccc(OCC(=O)Nc2cc(Cl)ccc2-n2cncn2)cc1 | 9.6 | . | -15.6 | -4.2 | . | . | . | . | . | .
COc1cccc(N2CCN(Cc3ccco3)CC2)c1 | 5.0 | -5.4 | 0.9 | -1.8 | -2.5 | 1.6 | . | . | . | .
Cc1cccc(-c2nsc(SCC(=O)Nc3ccc4c(c3)OCO4)n2)c1 | -10.8 | 15.4 | -5.9 | -1.1 | -6.0 | 10.2 | . | . | . | .
CC12CCCC[C@@H]1CCC1C2CCC2(C)C1CC[C@@]2(O)CNCCO (some centres not stated) | 25.2* | 6.1 | -1.3 | 5.0 | 9.2 | 5.7 | . | . | -0.2 | -8.7
COc1ccc(CCNC(=O)c2cnn3c(C(F)F)cc(C)nc23)cc1OC | 20.3* | . | 2.9 | -3.1 | 5.5 | 2.8 | . | . | 6.5 | -11.3
COCCCNC(=O)CN1C(=O)CSc2ncccc21 | 19.2* | -4.9 | -12.1 | 18.0* | -1.5 | -0.3 | -0.5 | -4.0 | 1.4 | -5.9
CC(OC(=O)c1ccccc1Br)C(=O)Nc1nc(-c2cccc([N+](=O)[O-])c2)cs1 (configuration not stated) | -6.6 | 30.0 | 4.5 | 16.6* | -1.6 | 2.2 | -0.4 | -3.7 | . | .
SMILES | sPLA2-III inh | Hep lipid drop | CendR NRP1 mod | HTR2A ag | Arrestin-AP2 inh | PfM18AAP inh | MOR ag counter | m5-HT2A ag conf | hGIII sPLA2 conf | BODIPY interf | others
c1ccc(Cn2ccc3ccc(-c4ccc5ccn(Cc6cccc(-c7ccsc7)c6)c5c4)cc32)cc1 | -4.4 | . | . | . | . | . | . | . | . | .
Cc1nn(-c2ccccc2)c2sc(C(=O)n3cccn3)cc12 | 1.8 | . | -9.5 | -3.3 | -1.5 | . | . | . | . | .
O=C(c1cc2ccccn2n1)N1CCCC1 | . | . | . | . | . | -6.3 | . | . | . | .
Cc1ccccc1N1CC(C(=O)N2CCc3ccccc32)CC1=O (configuration not stated) | 5.1 | . | 11.4 | 17.3* | -1.2 | . | -0.5 | -1.6 | . | .
CNC(=O)c1ccc(CNC(=O)OCC(F)(F)F)cc1 | 4.7 | . | 6.9 | 25.3* | 10.5 | -0.5 | -0.1 | 2.1 | . | .
CCOc1cc(NC(=S)NCc2ccco2)c(OCC)cc1NC(=O)CC(C)C | 20.4* | 36.8 | -9.2 | 3.2 | -6.0 | -10.9 | . | . | 11.1 | -4.1
c1ccc(N2CCN(Cc3ccc4c(c3)OCO4)CC2)nc1 | 9.8 | . | -4.8 | 31.7* | 1.0 | . | -0.6 | 113.2* | . | .
